One series deals with Plasmodium falciparum. Briefly: Antimalarial activity against chloroquine-resistant and mefloquine-sensitive Plasmodium falciparum W2 infected in human O-positive erythrocytes assessed as inhibition of parasite growth by [3H]hypoxanthine incorporation assay. It counts as functional, organism-based. The method, boiled down:
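Compounds were tested at several concentrations, diluted in 4% DMSO/RPMI without hypoxanthine, with mefloquine as control. Growth was measured by 3H-hypoxanthine uptake versus untreated wells. Triplicate, means ± SD of three independent experiments.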

A short description of series [1]: Cytotoxicity against BALB/c mouse splenocytes assessed as [3H]thymidine incorporation after 24 hrs by beta counting. Format: cell-based, Splenocyte. The note with it: read-out: LC50. Summed up: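 BALB/c splenocytes, 6 × 10^5 cells/well, in DMEM + 10% FCS + 50 μg/mL gentamycin. Compounds were tested at five concentrations in triplicate. 3H-thymidine (1 μCi/well) was added, followed by 24 h at 37 °C, 5% CO2, then β-counting. Cytotoxicity was taken relative to untreated cultures and LC50 derived. Means ± SD of three experiments.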
A general note: Dividing cells build labelled thymidine or BrdU into new DNA.

Series [2] is described as follows: Selectivity index, ratio of LC50 for mouse splenocytes to IC50 for chloroquine-resistant and mefloquine-sensitive Plasmodium falciparum W2. Summed up:
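SI = splenocyte LC50 (3H-thymidine assay) divided by W2 P. falciparum IC50 (3H-hypoxanthine assay), each from three independent experiments.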

In series [3] the test system is Plasmodium berghei. Briefly: Antimalarial activity against Plasmodium berghei NK65 infected in mouse assessed as reduction of parasitemia level at 50 to 100 mg/kg, ip qd for 4 days by optical microscopy analysis. It counts as functional, organism-based. Summed up: (§1)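 Male Swiss mice (5-week-old, SPF), groups of five, infected with P. berghei NK65 (line kept by weekly ip blood passage of 10^6 infected RBC). Dosing ip, 200 μL, daily for four consecutive days from the first day of infection, in saline + 10% DMSO. Comparators were chloroquine 50 mg/kg and 10% DMSO/saline mock. Survival was monitored to day 24.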

The test system of series [4] is Plasmodium berghei. Briefly: Antimalarial activity against Plasmodium berghei NK65 infected in mouse assessed as reduction of host mortality at 50 to 100 mg/kg, ip qd for 4 days measured on day 7. Format: functional, organism-based. The method, boiled down: as §1
Series [5] has as its system Plasmodium berghei. Briefly: Antimalarial activity against Plasmodium berghei NK65 infected in mouse assessed as reduction of parasitemia level at 50 to 100 mg/kg, ip qd for 4 days measured on day 8 postinfection by optical microscopy analysis. It counts as functional. Details: scale not given: the % may be the effect or the level left. As to conditions: dose mg/kg 50-100; route intraperitoneal. Summed up:
as §1

Series [6] relates to Plasmodium berghei. Briefly: Antimalarial activity against Plasmodium berghei NK65 infected in mouse assessed as reduction of host mortality at 100 mg/kg, ip qd for 4 days measured on day 24 postinfection. As to conditions: route intraperitoneal. Details: scale not given: the % may be the effect or the level left. Format: functional. The method, boiled down: as §1
Series [7] relates to Plasmodium berghei. Briefly: Antimalarial activity against Plasmodium berghei NK65 infected in mouse assessed as reduction of parasitemia level at 50 mg/kg, ip qd for 4 days by optical microscopy analysis. Format: functional, organism-based. Details: dose 50 mg/kg. The method, boiled down: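 Male SPF Swiss mice, 5 weeks old, infected with P. berghei NK65 (line kept by weekly ip blood passage of 10^6 infected RBC). Groups of five were dosed ip daily for 4 days from the first day of infection, in 200 μL saline plus 10% DMSO. Chloroquine 50 mg/kg and vehicle served as controls. Parasitemia was counted by microscopy on methanol-fixed, fast-panoptic-stained blood smears on days 4–8. Reduction was calculated versus vehicle. Two replicate experiments were run.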

Structures are written as SMILES. Activity calls are given as the source filed them. No cut-off for these calls is given here.

The term IC50 denotes the concentration that inhibits the measured activity by half. As to `C[C@@]12C[C@H]3OC(=O)[C@@H]1CO[C@]14O[C@]5([C@H]2C1=O)[C@@](O)(CC[C@H]1[C@H]4C[C@H]2O[C@]24CC=CC(=O)[C@]14C)C(=O)O[C@@]35C` [PHYSALIN F], the IC50 in the series with Plasmodium falciparum worked out at 2.2 µM. For the same compound, the CC50 at 24 h in series [1] amounted to 13.3 µM. In series [2], the “Ratio LC50/IC50” value was 5.94. Besides, in the series with Plasmodium berghei [3], the outcome was inactive. Further, the result with Plasmodium berghei [4] was Active.

Consider `C[C@]12C(=O)C=CC=C1[C@@H](O)C[C@@H]1[C@@H]2CC[C@@]2(O)C(=O)O[C@@]3(C)[C@H]4C[C@]5(C)[C@@H](CO[C@@]16O[C@]23[C@H]5C6=O)C(=O)O4` [PHYSALIN G], for which the IC50 in the series on Plasmodium falciparum stood at 6.7 µM. Moreover, the CC50 at 24 h in series [1] is 37.5 µM. In addition, the “Ratio LC50/IC50” value in series [2] came out at 5.6.

Consider `OC(c1cc(C(F)(F)F)nc2c(C(F)(F)F)cccc12)C1CCCCN1` (centres undefined) [MEFLOQUINE], for which the CC50 at 24 h in series [1] is 9.5 µM. In addition, the “Ratio LC50/IC50” value in series [2] was found to be 238.

Turning to `C[C@]12C(=O)C=CCC1=CC[C@@H]1[C@@H]2CC[C@]2(O)C(=O)O[C@@]3(C)[C@H]4C[C@]5(C)[C@@H](CO[C@@]16O[C@@]32[C@H]5C6=O)C(=O)O4` [PHYSALIN B], the IC50 with Plasmodium falciparum came out at 2.8 µM. Besides, the CC50 at 24 h in series [1] was determined as 33.9 µM. The “Ratio LC50/IC50” value in series [2] is listed as 12.3.

On to `C[C@@]12C[C@H]3OC(=O)[C@@H]1CO[C@@]14O[C@]5([C@H]2C1=O)[C@@](O)(CC[C@H]1[C@H]4C[C@@H](O)[C@@]2(O)CC=CC(=O)[C@]12C)C(=O)O[C@@]35C` [PHYSALIN D], for which, in the series on Plasmodium falciparum, the IC50 worked out at 55 µM. For the same compound, the CC50 at 24 h in series [1] is 570 µM. In addition, in series [2], the “Ratio LC50/IC50” value is reported as 10.4. Moreover, the figures for the Activity in the series on Plasmodium berghei [5] and with Plasmodium berghei [6] were 65% and 25%, respectively.

As for `CCN(CC)CCCC(C)Nc1ccnc2cc(Cl)ccc12` (centres undefined), the result in the series on Plasmodium berghei [7] was Active.

The record behind these values is ChEMBL document CHEMBL1833917, “Antimalarial activity of physalins B, D, F, and G” (J Nat Prod, 2011).
